Source: PubChem BioAssay (Sanford-Burnham Center for Chemical Genomics)
This is a sample that favours compounds with a hit; in the whole collection about 1.5% have one here.
APJ ag: agonists of human apelin receptor APJ, primary screen, CHO-K1 cells, PathHunter beta-arrestin, luminescence; P35414; 0% DMSO wells, 100% apelin; activation, % at 20 µM; 0.11% of 330,000 active; AID 2520, 2010;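 active = activation more than six SD over the plate average, tested at 20 µM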;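 also: 0% = DMSO alone and 100% = apelin-13 at 10 nM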
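system = engineered CHO-K1 APJ arrestin reporter cells | input = 1000 cells per well | timing = overnight seeding, 90 min compound at 25 °C, 1 h detection | measured by = enzyme-fragment complementation luminescence | read-out = beta-arrestin recruitment to APJ as agonist activity, luminescent signal | control set = negative DMSO alone, positive Apelin-13 at 10 nM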
EBI2 block: EBI2 receptor antagonists, beta-arrestin recruitment, primary screen, cell-based, luminescence, 7a,25-OHC stimulation, uHTS; 7a,25-OHC stimulated; inhibition, % at 5 µM; 0.81% of 360,000 active; in the data active = inhibition above about 38%;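 also: enzyme fragment complementation signal reports receptor beta-arrestin coupling in cells; 0% = agonist plus DMSO wells and 100% = wells without agonist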
CXCR6 block: CXCR6 receptor inhibitors, primary screen, cell-based, beta-arrestin, luminescence, CHO-K1 PathHunter, 1536-well; 0.36% of 360,000 active; AID 602244, 2012; C-X-C chemokine receptor type 6 (Homo sapiens), O00574; inhibition, % at 20 µM; in the data active = inhibition above about 34%, passing the limit was not always enough;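 also: antagonist mode with CXCL16 agonist at 10 nM final; 0% = 10 nM CXCL16 with DMSO and 100% = unstimulated wells without agonist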
APJ antag: antagonists of human apelin receptor APJ, primary screen, CHO-K1 cells, beta-arrestin complementation, luminescence | P35414 | inhibition, % at 20 µM | 0.32% of 330,000 active;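 active = inhibition above about 40% at 20 µM, limit read from the data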;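 also: cells challenged with 10 nM apelin-13 agonist together with compound; plate controls were apelin-13 plus DMSO wells for no effect and DMSO wells lacking apelin-13 for full effect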
CCR6 antag: CCR6 receptor antagonists, primary screen, cell-based, CHO-K1, luminescence, beta-arrestin, uHTS. C-C chemokine receptor type 6 (Homo sapiens), P51684. CHO-K1 CCR6 PathHunter beta-arrestin, CCL20-stimulated. inhibition, % at 20 µM. 0.49% of 340,000 active;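 active = compounds whose inhibition of the agonist-driven luminescence signal at 20 µM reaches about 50%, limit read from the data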;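 also: cells stimulated with CCL20 at 14 nM final; plate controls were DMSO with CCL20 for no effect and DMSO without agonist for full effect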
Target sequence (P51684 whole entry, looked up): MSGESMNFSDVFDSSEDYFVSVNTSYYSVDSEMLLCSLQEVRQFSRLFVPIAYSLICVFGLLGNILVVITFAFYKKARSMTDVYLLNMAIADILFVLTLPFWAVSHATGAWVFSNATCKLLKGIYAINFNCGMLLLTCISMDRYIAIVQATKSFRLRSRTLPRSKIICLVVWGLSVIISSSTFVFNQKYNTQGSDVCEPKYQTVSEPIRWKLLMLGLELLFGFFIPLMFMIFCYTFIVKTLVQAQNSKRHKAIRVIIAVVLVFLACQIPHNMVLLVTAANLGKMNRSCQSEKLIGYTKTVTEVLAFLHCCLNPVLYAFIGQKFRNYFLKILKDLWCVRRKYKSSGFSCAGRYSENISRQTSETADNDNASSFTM
Numbers without * were called inactive; nt = no result given.

SMILES	APJ ag	EBI2 block	CXCR6 block	APJ antag	CCR6 antag
O=C(C=Cc1ccccc1)CC(c1ccccc1)N1CCOCC1 (centres undefined)	nt	48*	32	nt	44
CCC(CC)c1nnc(NC(=O)c2cc([N+](=O)[O-])ccc2N2CCCCC2)s1	-1	11	16	18	71*
CC(=O)c1cccc(NC(=O)c2ccc(OC3CSC3)cc2)c1	-2	13	-4	11	0
CN(Cc1cc([N+](=O)[O-])ccc1Cl)C(=O)C[n+]1ccccc1	1	-5	-4	19	-9
CC(C)(C)N(Cc1ccccc1)C(=O)CN1C(=O)NC2(CCCCCC2)C1=O	-5	2	3	13	4
COc1cc(Br)cc(/C=C/c2ccc3cccc(O)c3n2)c1OC	-8	32	21	27	36
CCOC(=O)CSC1=NC(=O)/C(=C\c2ccc(OC(C)=O)cc2)S1	-4	-15	30	33	78*
Cc1cc(N2CCN(C)CC2)ccc1NC(=O)c1c2c(nc3ccccc13)CCN(Cc1ccccc1)C2	16*	-5	-11	-16	0
CCC(=O)Nc1ccccc1C(=O)N1CCOCC1	-4	-9	-4	5	0
c1cc[n+](CCC[n+]2ccccc2)cc1	-5	-3	7	28	1
O=C(CCOc1ccccc1)OCC(=O)c1cc2ccccc2o1	-10	-8	29	36	85*
C[C@@H](C(=O)NCCc1c[nH]c2ccccc12)[C@@H]1C[C@@]1(C)[C@@H](NC(=O)OCc1ccccc1)c1ccccc1	-4	75*	3	10	6
COc1ccc(-n2nc(C(=O)NCC(=O)NCCc3ccc(OC)c(OC)c3)c3ccccc3c2=O)cc1Cl	0	1	0	9	5
O=C1C=CC(=O)c2c(O)c(N3CCN(CCOCCO)CC3)c(Br)c(O)c21	nt	-23	76*	nt	112*
CC(=O)/C=C1/C(=O)Nc2ccccc21	-10	11	31	92*	76*
CN(CCCC(=O)O)S(=O)(=O)c1ccc2c(c1)C(=O)c1cc(S(=O)(=O)N(C)CCCC(=O)O)ccc1-2	1	-3	-3	1	6
CN(/N=C/c1cc(Br)cc(Br)c1O)c1cccc(C(F)(F)F)n1	-3	-6	58*	28	nt
O=C1CC(C(=O)Nc2ccc(Cl)cc2[N+](=O)[O-])C2(CCCCC2)O1 (centres undefined)	4	-9	-8	-12	57*
O=C(c1ccc(Cl)cc1)N1CCN(c2ccnc3cc(Cl)ccc23)CC1	nt	51*	-15	nt	8
O=CC(=O)c1ccccc1	-3	-7	34	12	76*
C/C(CCC12CC3CC(CC(C3)C1)C2)=N\NC(N)=S	-4	29	21	5	57*
CCC(C)NC(=O)c1c(N)n(/N=C/c2ccccn2)c2nc3ccccc3nc12 (centres undefined)	-1	27	-8	-13	-17
CC(C)OC(=O)c1cccc(NC(=O)CSc2nnc(N)s2)c1	-5	-55	-3	4	-10
CCCCn1c(N)c(N(CC(C)C)C(=O)C2=COCCO2)c(=O)[nH]c1=O	-5	-15	0	10	2
CN1/C(=C/C=C/c2n(C)c3cc([N+](=O)[O-])c([N+](=O)[O-])cc3[n+]2C)C(C)(C)c2ccccc21	nt	4	48*	nt	nt
SMILES	APJ ag	EBI2 block	CXCR6 block	APJ antag	CCR6 antag
CN(C(=O)CSc1nc2ccc(Cl)cc2[nH]1)C1CCS(=O)(=O)C1 (centres undefined)	1	-2	-8	5	3
Cc1oc2ccc(O)cc2c1C(=O)c1ccc([N+](=O)[O-])cc1	10	-17	-26	-48	2
Cc1ccc(C2=NOC(=O)/C2=C\C=C\c2ccccc2)cc1	nt	36	48*	nt	25
Cc1cccc(CS(=O)(=O)c2nnc([C@H](Cc3ccccc3)NC(=O)OC(C)(C)C)o2)c1	0	20	61*	14	91*
COc1ccc(C(=O)C(C)OC(=O)c2cccc(S(=O)(=O)Nc3cc(Cl)c(OC)cc3OC)c2)cc1 (centres undefined)	-1	37*	-4	-13	17
Cc1c([N+](=O)[O-])cc(N2C(=O)C=CC2=O)cc1[N+](=O)[O-]	nt	0	52*	nt	nt
CCCCCCSc1cc(-c2nc3ccc(C)cn3c2NCCCC)ccc1OC	1	32	13	21	12
CCOc1ccccc1NC(=O)c1ccc2c(O)c(S(=O)(=O)c3ccccc3)c(=O)[nH]c2c1	nt	1	-5	nt	nt
Cc1ccc(Cc2cnc(N3C(=N)SC(c4ccccc4)C3=O)s2)cc1 (centres undefined)	-3	-13	29	-8	62*
CCOC(=O)N1CCC(n2c(=S)[nH]c3cc(OCC)c(OCC)cc3c2=O)CC1	-2	60*	-4	12	7
COc1cccc(/C=N/Nc2nc(Nc3ccccc3)nc(-n3nc(C)cc3C)n2)c1O	-9	66*	57*	18	67*
CCN(CC)CCN1C(=O)/C(=C\c2ccc(Cl)c([N+](=O)[O-])c2)SC1=Nc1ccc(OC)cc1	-1	73*	1	21	25
Cc1ccc(N2C(=O)C3C4C=CC(CC4)C3C2=O)cc1[N+](=O)[O-] (centres undefined)	-2	9	3	-15	-2
CCOC(=O)c1ccc(Nc2ncnc3c2cnn3C)cc1	5	-6	-5	-7	0
O=S(=O)(NNc1ncc(C(F)(F)F)cc1Cl)c1ccc(F)cc1F	0	-5	-3	30	-16
Oc1ccc(Cl)cc1CNc1ccc(Br)cn1	-1	41*	-7	-9	14
Cc1nc(NNC(=O)c2ccc([N+](=O)[O-])cc2)cc(-c2ccccc2)n1	0	2	29	-9	58*
O=S(=O)(NCCc1ccc(Cl)cc1)c1cccc2cccnc12	-4	5	-3	20	6
Cc1cc(C)c(S(=O)(=O)/N=C2/C=C(Sc3ncn[nH]3)C(=O)c3ccccc32)cc1C	nt	11	46*	nt	79*
C=CCNC(=O)COc1coc(CN2CCN(C(=O)c3ccco3)CC2)cc1=O	3	2	0	9	3
CC(C)(C)N(Cc1ccccc1)C(=O)CSc1nnc(CNc2ccc(F)cc2)o1	-2	47*	-2	-2	-5
O=C(C#Cc1ccccc1)c1cccc([N+](=O)[O-])c1	0	32	91*	35	93*
Cc1ccc(-c2nnc(N3CCN(C(=O)CN4C(=O)c5ccccc5C4=O)CC3)c3ccccc23)cc1	6	1	-3	-14	6
Nc1ccccc1Sc1nc2ccccc2[nH]1	2	64*	-13	-5	-7
Cc1cc(C(=O)N/N=C/c2cc(N=Nc3ccccc3)ccc2O)n[nH]1	nt	9	16	nt	61*
